Screens (PubChem)
TCR CD3 inh: inhibitors of human TCR-CD3 interaction, primary screen, biochemical, fluorescence, TAMRA-labeled TCR probe. AID 651800, 2012. inhibition, % at 9.4 µM. T-cell receptor (TCR). 360,000 tested, 0.37% active; in the data active means inhibition above about 19%;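 further: recombinant mutant TCR 2C K166C tagged with TAMRA read by polarization; 0% = receptor in buffer alone and 100% = receptor with positive control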
ABHD4 inh: ABHD4 inhibitors, primary screen, biochemical, fluorescence polarization, mouse; (Lyso)-N-acylphosphatidylethanolamine lipase (Mus musculus), Q8VD66; purified mABHD4, FP-Rh probe fluorescence polarization; inhibition, % at 8.92 µM; 370,000 tested, 0.54% active;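 active means inhibition exceeding the mean over every tested compound plus 3 SD, cut at about 30% in these data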;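 further: 0% = plate median of compound wells and 100% = S159A mutant with DMSO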
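assay system = mABHD4 protein | compound dosing = single nominal dose of 8.92 µM, 0.89% DMSO final | read-out basis = percent inhibition of probe binding, normalized to plate controls | schedule = Enzyme–compound pre-incubation 45 min, then probe 60 min, both 25 °C | detection = fluorescence polarization, excitation 525 nm, emission 598 nm, BODIPY TMR filters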
SIAE primary: human SIAE inhibitors, primary screen, biochemical, fluorescence polarization, FP-Rh probe, 1536-well HTS; 370,000 tested, 0.69% active; SIAE FP-Rh probe binding; inhibition, % at 9.66 µM; AID 1053197, 2014;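 active means inhibition above a cutoff: mean of compounds within the control limits plus 3 SD of those, cut at about 17% in these data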;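 further: 0% = plate median of compound wells and 100% = probe without SIAE protein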
TDP2 inh: human TDP2 enzyme inhibitors, primary screen, biochemical, epi absorbance, recombinant enzyme; inhibition, % at 12.8 µM; T5PNP hydrolysis, p-nitrophenol absorbance 415 nm; Tyrosyl-DNA phosphodiesterase 2 (Homo sapiens), O95551; 370,000 tested, 0.34% active; AID 720702, 2013;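 active means inhibition above the mean of all tested compounds plus 3 SD, set per campaign, cut at about 25% in these data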;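 further: 0% = DMSO with enzyme and 100% = buffer with substrate but no TDP2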
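Incubation: 2 h at 37 °C; Test system: recombinant human TDP2; Quantity: enzyme 120 nM; Read-out basis: percent inhibition; Medium: 50 mM Tris-HCl pH 7.5 with Mg2+, KCl, DTT, BSA; Repeats: single replicate; Compound: 12.8 µM single point, 1% DMSO; Signal: epi absorbance; Reagent: 5 mM T5PNP chromogenic substrate; Benchmarks: no-enzyme high, DMSO-plus-enzyme low.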
HTRA1 inhibitor: HTRA1 serine protease inhibitors, primary screen, biochemical, fluorescence polarization, HTS; inhibition, % at 5.96 µM; 340,000 tested, 0.5% active; Q92743; AID 504803, 2011; recombinant HTRA1, FP-rhodamine activity-based probe; in the data active means inhibition above about 36%;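 further: 0% = enzyme with DMSO and 100% = wells lacking enzyme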
Target sequence (Q92743 whole entry, looked up): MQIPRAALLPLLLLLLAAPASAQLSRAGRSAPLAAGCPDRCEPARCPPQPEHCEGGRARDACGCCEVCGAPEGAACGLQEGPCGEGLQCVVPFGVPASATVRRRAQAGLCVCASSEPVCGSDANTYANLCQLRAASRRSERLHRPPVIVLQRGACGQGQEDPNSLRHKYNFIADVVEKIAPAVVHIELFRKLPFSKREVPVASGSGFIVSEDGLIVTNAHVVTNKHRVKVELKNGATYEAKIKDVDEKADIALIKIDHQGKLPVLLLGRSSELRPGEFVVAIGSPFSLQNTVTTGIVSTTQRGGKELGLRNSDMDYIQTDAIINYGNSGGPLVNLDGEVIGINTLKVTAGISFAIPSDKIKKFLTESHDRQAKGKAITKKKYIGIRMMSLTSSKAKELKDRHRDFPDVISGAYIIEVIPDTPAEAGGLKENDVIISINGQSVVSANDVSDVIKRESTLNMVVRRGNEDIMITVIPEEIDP
LEDGF integ inh: blockers of LEDGF/p75-dependent integrase strand transfer – biochemical, TR-FRET, high throughput, primary screen; HIV-1 integrase (with human LEDGF/p75); TR-FRET IN-LEDGF/p75 DNA integration, Eu/Cy5; inhibition, % at 3.7 µM; 370,000 tested, 0.64% active; AID 743269, 2014;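 active means inhibition above the screen-wide mean plus 3 SD, cut at about 13% in these data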;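 further: signal is the Cy5 over europium emission ratio at 671 and 618 nm; 0% = plate median of compound wells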
SIAE inh conf: human SIAE inhibitors, retest, confirmation, biochemical, fluorescence polarization, FP-Rh probe, triplicate; inhibition, % at 9.66 µM; 2,300 tested, 13% active; shares compounds with SIAE primary; AID 1117263, 2014; SIAE FP-Rh activity-based probe;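 active means mean inhibition of the replicates above the hit cutoff set in the primary screen, cut at about 17% in these data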;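 further: 0% = SIAE with DMSO and probe and 100% = probe without SIAE; inhibitors lower polarization as more probe stays unbound to SIAE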
Numbers without * were called inactive; · = no result shown. The list is not random: actives were taken first. Their share in the collection is about 2.2%.

SMILES | TCR CD3 inh | ABHD4 inh | SIAE primary | TDP2 inh | HTRA1 inhibitor | LEDGF integ inh | SIAE inh conf
COc1cc(OC)c2cc(C(=O)N/N=C/c3ccccc3O)[nH]c2c1 | 16 | 9 | 25* | -22 | 25 | -4 | 5
O=C(Cc1c[nH]c2ccccc12)Nc1ccc(Nc2cccnc2)c(-c2ccc(-c3ccccc3)cc2F)c1 | 0 | 19 | 22* | -10 | · | -1 | -2
COc1ccc(-c2[nH]c(-c3cc(OC)c4c(c3)OCO4)nc2-c2ccccc2)cc1 | 6 | 15 | 26* | -3 | 8 | -3 | -2
Cc1ccc2nc(-c3ccccc3O)c(Nc3ccc4c(c3)OCCO4)n2c1 | -5 | -7 | 12 | -3 | 3 | 4 | ·
N=c1n(CCN2CCCCC2)c2ccccc2n1CC(O)c1cccc(Br)c1 (configuration not stated) | 0 | 4 | 33* | 0 | -2 | 4 | 4
O=C(C1CCCN1S(=O)(=O)c1ccccc1[N+](=O)[O-])N1CCc2ccccc2C1 (configuration not stated) | · | 0 | 1 | -3 | · | -2 | ·
CCOc1ccc(S(=O)(=O)Nc2ccc(C(=O)NNC(=O)c3ccncc3)cc2)cc1 | -1 | -1 | -2 | 4 | 4 | -2 | ·
CC(=O)c1cccc(S(=O)(=O)N2CCC(C(=O)Oc3ccc(-c4nnco4)cc3)CC2)c1 | 0 | -9 | 22* | -2 | 0 | -2 | 16
O[C@H](COc1ccc(Cl)cc1)CN1CCC(C(O)(c2ccccc2)c2ccccc2)CC1 | · | 6 | 4 | -5 | · | 2 | ·
CCOC(=O)c1c(C)[nH]c(O)c1C=Nc1ccccc1 | 6 | 4 | 22* | 0 | 16 | -1 | 3
O=C(NNC(=S)Nc1ccc(Cl)cc1Cl)c1cccnc1 | -3 | 10 | 20* | -4 | -3 | -6 | 2
C[C@@H]1CN([C@@H](C)CO)C(=O)Cc2cc(NC(=O)Nc3cccc4ccccc34)ccc2O[C@@H]1CN(C)Cc1ccc(C(F)(F)F)cc1 | 11 | -45 | -31 | -7 | -69 | -3 | ·
CC(C)CN1C(=O)C(=O)N(CC(=O)NC(C)CCc2ccccc2)C1=O (configuration not stated) | 2 | -2 | 5 | 19 | -2 | 4 | ·
CCN(CCO)C(=O)c1ccc2nc(Cc3ccc(OC)cc3)oc2c1 | 9 | -2 | 24* | 4 | 0 | 2 | -2
Cc1ccc(CNC(=O)[C@H]2O[C@@H](n3cnc4c(N)ncnc43)[C@H](O)[C@@H]2O)o1 | 6 | -4 | 17* | -8 | · | 4 | 20*
O=C(CSc1nnc(CN2CCOCC2)n1-c1ccc(Cl)cc1)Nc1cc(Cl)ccc1O | 7 | -4 | 27* | 4 | -4 | -2 | -13
O=C(N/N=C/c1cc(Br)ccc1O)c1ccncc1 | -11 | 9 | -1 | -5 | 12 | 0 | ·
COc1ccc(C(O)c2nc(-c3ccc4ccccc4c3)cs2)cc1 (configuration not stated) | -16 | -71 | -12 | -20 | · | 5 | ·
COC(=O)C(Cc1c[nH]c2ccccc12)NC(=O)c1cncc(Br)c1 (configuration not stated) | -4 | 4 | 20* | 3 | -1 | -6 | 1
O=C(CC1C(=O)NCCN1Cc1ccc(Cl)c(F)c1)NC1CCC1 (configuration not stated) | 3 | 15 | -1 | -5 | 2 | -7 | ·
OC(c1ccccc1)(c1ccccc1)C1CCN(CCCOc2ccc(-c3ccncc3)cc2)CC1 | 1 | 3 | -5 | 4 | · | 1 | ·
CS(=O)(=O)c1ccc(Cl)c(NC(=O)c2cccc(N3C(=O)CCC3=O)c2)c1 | -11 | 6 | 19* | 10 | 0 | 0 | 3
Cc1ccc(NC(=O)Cn2nnc(-c3ccccc3F)n2)cc1C | · | 4 | 5 | -1 | · | -3 | ·
